Measured values from publication PMC7359852 (ACS Infectious Diseases, 2020).
Read-outs that look alike come from different tables or passages of the source.

Columns and labels:
adult S. mansoni [1] = test: Viability of adult S. mansoni worms in vitro, microscopic viability score; format: cell-based, Schistosoma mansoni; conditions: for IC50: Table 1, adult worms after 72 h; for adult (%) 0.1 μM: Table 1, 0.1 μM; for adult (%) 0.1 μM / adult (%) 1 μM: effect on adult worms after 72 h; for adult (%) 1 μM: Table 1, 1 μM
Outline: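 Adult worms were picked from the hepatic portal and mesenteric veins of mice infected 49 days earlier with 100 cercariae. They were washed in PBS pH 7.4 and held in RPMI 1640 with 5% heat-inactivated FCS and antibiotics at 37 °C, 5% CO2. Worms were exposed to test compound for 72 h, with medium plus 1% DMSO as control. Motility, viability and morphology were scored daily by microscopy at 80×. IC50 used a 3-fold dilution series starting at 1 μM and was computed from the scores.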

S. mansoni [2] = test: In vivo study in mice harboring a chronic S. mansoni infection; conditions: single oral dose 10 mg/kg
Outline: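 Female NMRI mice (3 weeks old, ca. 20–22 g) were infected subcutaneously with about 100 S. mansoni cercariae. At day 49 post-infection (adult infection), groups of four received a single oral 10 mg/kg dose of test compound; untreated mice served as controls. Mice were euthanised with CO2 21 days after treatment. Worms were picked, sexed and counted, and worm burden reduction was calculated.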

S. mansoni NTS = conditions: read-out: IC50 against NTS; cited from earlier work
adult S. mansoni [3] = conditions: read-out: IC50 against adult S. mansoni; cited from earlier work
S. mansoni [4] = conditions: cited from earlier work
S. mansoni [5] = conditions: cited from earlier work; remark: listed apart in the source

SMILES: C[C@@H]1C[C@H](O)[C@]2(O)O[C@@H]3C[C@@]4(C=O)[C@@H](CC[C@@H]5[C@@H]4CC[C@]4(C)[C@@H](C6=CC(=O)OC6)CC[C@]54O)C[C@H]3O[C@@H]2O1 [5a, Calotropin]
- IC50 (adult S. mansoni [1]; Schistosoma mansoni, 72 h): 371 nM
- adult (%) 0.1 μM (adult S. mansoni [1]): 22.9%
- adult (%) 1 μM (adult S. mansoni [1]): 97%

SMILES: C[C@@H]1C[C@@]2(NCCS2)[C@]2(O)O[C@@H]3C[C@@]4(C=O)[C@@H](CC[C@@H]5[C@@H]4CC[C@]4(C)[C@@H](C6=CC(=O)OC6)CC[C@]54O)C[C@H]3O[C@@H]2O1 [5aa, Voruscharin]
- adult (%) 0.1 μM (adult S. mansoni [1]): 31.3%
- adult (%) 1 μM (adult S. mansoni [1]): 98%
- IC50 (adult S. mansoni [1]): 137 nM

SMILES: C[C@@H]1C[C@H](O)[C@]2(O)O[C@@H]3C[C@@]4(C)[C@@H](CC[C@@H]5[C@@H]4CC[C@]4(C)[C@@H](C6=CC(=O)OC6)CC[C@]54O)C[C@H]3O[C@@H]2O1 [5f, Gomphoside]
- adult (%) 0.1 μM (adult S. mansoni [1]): 24.4%
- adult (%) 1 μM (adult S. mansoni [1]): 94%
- IC50 (adult S. mansoni [1]): 196 nM

SMILES: C[C@@H]1C[C@@]2(N=CCS2)[C@]2(O)O[C@@H]3C[C@@]4(C=O)[C@@H](CC[C@@H]5[C@@H]4CC[C@]4(C)[C@@H](C6=CC(=O)OC6)CC[C@]54O)C[C@H]3O[C@@H]2O1 [5z, Uscharin]
- IC50 (adult S. mansoni [1]; Schistosoma mansoni, 72 h): 76 nM
- adult (%) 0.1 μM (adult S. mansoni [1]): 51%
- adult (%) 1 μM (adult S. mansoni [1]): 100%
- mean number of worms, MV (S. mansoni [2]): 27.7 ± 6.5
- mean number of worms, females (S. mansoni [2]): 13.0 ± 4.6
- mean number of worms, liver, alive (S. mansoni [2]): 0.7 ± 1.1
- mean number of worms, liver, dead (S. mansoni [2]): 0 ± 0
- mean number of worms, males (S. mansoni [2]): 15.3 ± 3.2
- mean number of worms, total (S. mansoni [2]): 28.3 ± 7.5
- total WBR (worm burden reduction) (S. mansoni [2]; chronic infection): 0%

SMILES: O=C(C1CCCCC1)N1CC(=O)N2CCc3ccccc3C2C1 (centres unmarked) [praziquantel]
- IC50 (S. mansoni NTS): 2200 nM
- IC50 (adult S. mansoni [3]): 100 nM

SMILES: CC(=O)S[C@@H]1CC2=CC(=O)CC[C@]2(C)[C@H]2CC[C@@]3(C)[C@@H](CC[C@@]34CCC(=O)O4)[C@H]12 [spironolactone]
- in vitro activity against S. mansoni (S. mansoni [4]): 7.2 µM
- in vivo activity (S. mansoni [5]): moderate
